# High-throughput results from PubChem.
# Hits are enriched below; roughly 1.9% of the tested compounds scored in any of these assays.
# Hck-Nef inh: human Hck-Nef kinase inhibition. Recombinant Hck-YEEI plus Nef, Z-Lyte FRET kinase assay. inhibition, % at 20 µM. actives 0.68% (n = 220,000);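 active = Hck-Nef kinase inhibition above about 50%, limit read from the data; inactive = inhibition below that limit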;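 also: 0% = DMSO with Hck plus Nef and 100% = Hck alone without Nef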
# Runt-SMMHC FRET: inhibitors of human RUNX1 Runt domain binding to CBFb-SMMHC; AID 1434; Cerulean-Runt/Venus-CBFb-SMMHC FRET ratio 530/480, 1 h; inhibition, % at 20 µM; actives 0.74% (n = 220,000);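 active = mean inhibition across duplicate retests at 20 µM reaching about 50%, limit read from the data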;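 also: 0% = DMSO wells and 100% = wells with excess untagged CBFb-SMMHC; inhibitors lower the FRET ratio by blocking Runt binding to CBFb-SMMHC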
# Target sequence (Q01196 whole entry, looked up, the tested form may be a part): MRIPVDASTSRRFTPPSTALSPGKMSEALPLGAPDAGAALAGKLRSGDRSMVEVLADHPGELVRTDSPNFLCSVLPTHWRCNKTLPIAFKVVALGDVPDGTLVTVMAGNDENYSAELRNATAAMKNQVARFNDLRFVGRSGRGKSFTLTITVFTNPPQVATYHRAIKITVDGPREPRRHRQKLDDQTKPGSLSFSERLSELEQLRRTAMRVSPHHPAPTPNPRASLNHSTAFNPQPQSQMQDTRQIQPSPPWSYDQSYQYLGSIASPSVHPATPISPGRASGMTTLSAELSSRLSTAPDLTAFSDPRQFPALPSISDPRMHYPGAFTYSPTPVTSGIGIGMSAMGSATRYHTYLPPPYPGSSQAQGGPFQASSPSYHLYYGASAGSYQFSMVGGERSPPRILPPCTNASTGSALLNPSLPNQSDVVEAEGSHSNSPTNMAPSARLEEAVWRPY
# Target sequence (Q13951 whole entry, looked up, the tested form may be a part): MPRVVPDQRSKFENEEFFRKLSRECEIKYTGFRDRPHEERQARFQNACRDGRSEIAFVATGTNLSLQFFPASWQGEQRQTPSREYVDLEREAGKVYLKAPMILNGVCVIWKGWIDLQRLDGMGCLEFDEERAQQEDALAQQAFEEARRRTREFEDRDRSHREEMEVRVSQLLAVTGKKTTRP
# Runt-CBFb FRET: Runt domain-CBFb interaction inhibition | Q01196+Q13951 | Cerulean-Runt/Venus-CBFb FRET ratio 530/480, 1 h | inhibition, % at 20 µM | actives 0.46% (n = 220,000) | AID 1496;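 active = inhibition over about 50% at 20 µM in the single-dose screen, limit read from the data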;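 also: 0% = DMSO wells and 100% = excess unlabeled CBFb competitor control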
#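 Assay system: Cerulean-tagged RUNX1 Runt domain (FRET donor) fusion protein / Amount: 100 nM each of Venus-CBFb and Cerulean-Runt domain / Medium: Tris buffer pH 7.5 with salts and BSA / Also added: Venus-CBFb 100 nM / Schedule: 1 h complex formation plus 1 h compound treatment, room temperature / Signal: FRET fluorescence / Read-out: loss of energy transfer signal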
# RanGTP-Impb inh: disruptors of Ran-importin-beta complex formation – biochemical, FRET, CFP-Ran, YFP-importin-beta, homogeneous, primary screen | cell-free CFP-Ran/YFP-importin-beta FRET ratio | inhibition, % (test concentration not listed) | AID 2216 | actives 1.1% (n = 300,000);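 active = more than half of the replicate wells show a fall in the fluorescence ratio signal beyond about 16%, limit read from the data, passing the limit was not always enough; inconclusive = exactly half of the replicate wells pass the set limit; inactive = fewer than half of replicates pass the limit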;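 also: 0% = DMSO wells and 100% = Ran loaded with GDP instead of GTP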
# Starred values were filed as active, the others as inactive; u = inconclusive; x = not tested or not shown; + = active, no number.
SMILES,Hck-Nef inh,Runt-SMMHC FRET,Runt-CBFb FRET,RanGTP-Impb inh
CCN1CCc2c(sc(N)c2C(N)=O)C1,7,-16,90*,101*
CCN1CCc2c(sc(NC(=O)c3ccc(S(=O)(=O)N(CC)c4ccccc4)cc3)c2C(N)=O)C1,x,x,x,72*
O=C(O)c1ccc(N2CCN(Cc3ccc4c(c3)OCO4)CC2)c([N+](=O)[O-])c1,x,x,x,-2
N#CC1=C(N)N2C(=C(C#N)C1c1ccc(Br)cc1)Nc1ccccc12 (stereo unspecified),7,60*,19,23*
Cc1nnc2sc(-c3ccc(NC(=O)c4ccc(-c5ccc(Cl)cc5Cl)o4)cc3)nn12,87*,x,x,u
N#CC(c1ccccc1)N(CCCCl)C(=O)c1ccc(Br)cc1 (stereo unspecified),1,3,-6,5
COc1ccc(N(C)C(=O)c2oc(=O)c3ccccc3c2-c2ccc(C)cc2)c(OC)c1,-18,-2,-1,-1
O=C(CNC(=O)c1ccc(Br)o1)Nc1cccc(S(=O)(=O)N2CCCC2)c1,x,x,x,-1
CCCCNC(=O)/C=C1\Sc2ccccc2NC1=O,5,3,1,32*
CCN(CC)CCN1C(=O)C(O)=C(C(=O)c2cccs2)C1c1ccc(C)o1 (stereo unspecified),3,-2,0,-2
CCOC(=O)C1=C(CSc2nc3c(cc2C#N)CN(C)CC3)OC(N)=C(C#N)C1c1ccncc1 (stereo unspecified),6,74*,50,21*
COC(=O)Cc1c(C)c2ccc(OCC(=O)N3CCOCC3)cc2oc1=O,1,4,0,-1
O=C(N/N=C/c1cccc(Cl)c1)C(c1ccncc1)N1CCOCC1 (stereo unspecified),24,-7,0,3
N#Cc1c2ccc(OCC(=O)NCc3ccco3)cc2n2ccccc12,x,x,x,21*
COC(=O)[C@@H]1[C@@H](C)N(Cc2ccccc2)C(=O)N[C@H]1c1cccc(C(F)(F)F)c1,25,0,1,2
Cc1ccc(OCCC(=O)Nc2ccc(S(=O)(=O)Nc3cc(C)nc(C)n3)cc2)cc1,x,x,x,20*
Oc1ccc(Br)cc1/C=N/n1c(-c2ccccc2)n[nH]c1=S,x,x,x,18*
C/C(=N\Nc1cc(C)nc(-c2ccccc2O)n1)c1ccccc1O,15,0,1,28*
O=C(CSc1nc2nc(-c3cccs3)cc(C(F)(F)F)c2c(=O)[nH]1)Nc1ccc(F)c(F)c1,54*,-1,-8,1
CCOCCCN1CC(=O)N2[C@@H](Cc3c([nH]c4ccccc34)C2(C)C)C1=O,x,x,x,1
N#CC1=C(N)C(C#N)(C#N)C(c2cccnc2)C2CC(c3ccccc3)CC=C12 (stereo unspecified),3,-1,-44,-43
COc1cc(SC)ccc1C(=O)OCC(=O)NCCC1=CCCCC1,x,x,x,8
COc1ccc(OC)c(N2C(=O)CC(Cc3cc(C)cc(C)c3)C2=O)c1 (stereo unspecified),7,1,-5,31*
N#Cc1c(N)n(CCCN2CCOCC2)c2nc3ccccc3nc12,40,62*,84*,x
COc1cccc(C2C3CN(C)CC=C3C(C#N)=C(N)C2(C#N)C#N)c1OC (stereo unspecified),12,62*,74*,39*
SMILES,Hck-Nef inh,Runt-SMMHC FRET,Runt-CBFb FRET,RanGTP-Impb inh
N=c1c(S(=O)(=O)c2ccccc2)cc2c(=O)n3ccccc3nc2n1C1CCCC1,x,x,x,144*
CCc1nn(-c2ccccc2)c2c1-c1cc(OC)c(OC)cc1C1(N2)C(=O)Nc2ccccc21 (stereo unspecified),-19,0,0,31*
C(=N\n1cnnc1)/c1ccc(N2CCOCC2)s1,1,70*,28,10
COc1ccc(C(=O)NCCNc2nc3ccc(C)cc3cc2C#N)cc1OC,x,x,x,77*
Cc1ccc(NC(=S)N2CCN(S(C)(=O)=O)CC2)cc1Cl,x,x,x,2
COc1ccc(-n2cnc3cc(NCc4ccccn4)ccc32)cc1,-1,1,1,10
COc1ccccc1N1CCN(CCN2C(=O)C3CCCN3C2=O)CC1 (stereo unspecified),x,x,x,4
Cc1ccc(S(=O)(=O)/C(C#N)=C/c2c(N3CCC(C(N)=O)CC3)nc3c(C)cccn3c2=O)cc1,-3,-6,-8,6
COCCCn1c(=N)c(C(=O)NC2CCCCC2)cc2c(=O)n3ccccc3nc21,+,83*,5,192*
CN(C)c1c2ccccc2nc2c(F)c(F)c(F)c(F)c12,12,102,x,23*
CCN1CCN(c2nc3ccccc3nc2C(C#N)C(=O)OC2CCCCC2)CC1 (stereo unspecified),0,38,18,x
O=C1C=C(Nc2cccc(O)c2)CC(c2ccco2)C1 (stereo unspecified),9,-8,1,64*
N#Cc1cc2cc3c(cc2nc1NCCNC(=S)NCCCN1CCOCC1)OCO3,74*,100*,103*,2
CCn1nc(NC(=O)C2CCCO2)c2cc3cc(C)ccc3nc21 (stereo unspecified),9,45,30,44*
Oc1c(/C=N/c2ccccn2)sc2ccccc12,-1,16,10,23*
CCOC(=O)c1cc2ccc(OC(=O)c3ccco3)cc2oc1=O,136*,62*,18,182*
O=C(NC(=S)NC(CO)c1ccccc1)c1ccc(F)cc1 (stereo unspecified),x,x,x,-5
CCOC(=O)c1c(NC(=O)Cc2cccs2)sc2c1CCCC2,-1,-2,0,3
N#Cc1c2c(c(NCCOCCO)n3c1nc1ccccc13)CCCC2,15,85*,39,-4
C=CCOc1ccc(C2OC34CCCCC3C(C#N)(C#N)C2(C#N)C(=N)O4)cc1 (stereo unspecified),1,50*,27,46*
O=C(COC(=O)c1ccc(O)cc1)NCc1ccc2c(c1)OCO2,25,0,0,1
Nc1nc(N2CCOCC2)cc(=O)[nH]1,1,19,6,20*
Cn1c(=O)c2nc3ccccc3nc2n(C)c1=O,20,63*,31,7
O=C(Cn1nnc2ccccc21)OCC(=O)c1ccc(F)cc1,-3,1,0,-3
COc1cc(C2C(C#N)=C(N)N(Nc3ccccc3)C3=C2C(=O)CC(C)(C)C3)ccc1OCc1ccccc1 (stereo unspecified),5,32,18,5
SMILES,Hck-Nef inh,Runt-SMMHC FRET,Runt-CBFb FRET,RanGTP-Impb inh
CCOC(=O)N1CC=C2C(C#N)=C(N)C(C#N)(C#N)[C@H](c3ccsc3)[C@H]2C1,3,-5,-1,9
CCc1nc(SCC(=O)c2ccc3c(c2)OCCO3)c2ccccc2n1,2,56*,29,12
COc1ccc(C(=O)/C=C2\Sc3ccccc3N2C)cc1,31,56*,31,-1
CCOC(=O)C1(CCOc2ccccc2)CCN(Cc2cccc(OC)c2O)CC1,x,x,x,3
COc1cccc(C2CN(c3ccc(F)cc3F)N=C2c2cccs2)c1OC (stereo unspecified),38,75,25,u
COC(=O)c1cc2c(=O)n3ccccc3nc2n(C(C)C)c1=N,+,x,x,x
CC(=O)N1CCOc2ccc(S(=O)(=O)NC(C)c3ccccc3)cc21 (stereo unspecified),x,x,x,0
